Measured values: ChEMBL document CHEMBL3272134, “Diastereoisomers of 5,10-methylene-5,6,7,8-tetrahydropteroyl-D-glutamic acid” (J Med Chem, 1977)
Activity calls are given as the source filed them. The rule behind the calls is not given here.

T1: Thymidylate synthase (Lactobacillus casei) (UniProt P00469)
T1 sequence (whole entry): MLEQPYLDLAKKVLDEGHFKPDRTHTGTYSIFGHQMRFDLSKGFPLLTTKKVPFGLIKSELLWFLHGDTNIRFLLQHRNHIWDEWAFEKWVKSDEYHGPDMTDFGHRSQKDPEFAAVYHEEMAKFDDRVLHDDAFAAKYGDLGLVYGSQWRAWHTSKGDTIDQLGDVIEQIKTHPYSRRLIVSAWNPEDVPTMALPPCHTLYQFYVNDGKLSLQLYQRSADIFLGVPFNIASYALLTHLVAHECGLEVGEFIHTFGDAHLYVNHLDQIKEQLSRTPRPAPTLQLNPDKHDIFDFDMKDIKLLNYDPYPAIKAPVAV

B1: Thymidylate synthase (Lactobacillus casei), P00469 (protein)
chain: T1 sequence (whole entry)

Key:
[1] = biological target: T1, Thymidylate synthase (Lactobacillus casei); experiment: Inhibition of Lactobacillus casei thymidylate synthetase using dl-5,10-Methylene tetrahydropteroyl-L-glutamate as substrate at 3.3 x 10^-5 M by spectrophotometric analysis; conditions: Lacticaseibacillus casei
Lacticaseibacillus casei [2] = experiment: Induction of growth of Lactobacillus casei ATCC 7469 up to 5 ug/mL; format: functional, organism-based
Lacticaseibacillus casei [3] = experiment: Growth inhibition of Lactobacillus casei ATCC 7469 up to 5 ug/mL; format: functional, organism-based
Summary of the method: (§1)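 Media were as follows. L. casei ATCC 7469 was grown on folate assay broth with folate at 1 ng/mL. P. cerevisiae ATCC 8081 was grown on CF assay medium with dl-5-formyltetrahydrofolate at 1 ng/mL. S. faecium ATCC 8043 was grown on Flynn medium with folate at 1 ng/mL.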

Enterococcus faecium [4] = experiment: Growth inhibition of Streptococcus faecium ATCC 8043 up to 5 ug/mL; format: functional, organism-based; summary of the method: as §1
Pediococcus [5] = experiment: Induction of growth of Pediococcus cerevisiae ATCC 8081 up to 5 ug/mL; format: functional
Pediococcus [6] = experiment: Growth inhibition of Pediococcus cerevisiae ATCC 8081 up to 5 ug/mL; format: functional; summary of the method: as §1
Enterococcus faecium [7] = experiment: Induction of growth of Streptococcus faecium ATCC 8043 up to 5 ug/mL; format: functional, organism-based
[8] = biological target: T1, Thymidylate synthase (Lactobacillus casei); experiment: Inhibition of Lactobacillus casei thymidylate synthetase using dl-5,10-Methylene tetrahydropteroyl-L-glutamate as substrate at 3.3 x 10^-5 M relative to control; conditions: Lacticaseibacillus casei
[9] = biological target: T1, Thymidylate synthase (Lactobacillus casei); experiment: Activity of Lactobacillus casei thymidylate synthetase at 7 x 10^-5 M by spectrophotometric analysis; conditions: Lacticaseibacillus casei
[10] = biological target: T1, Thymidylate synthase (Lactobacillus casei); experiment: Inhibition of Lactobacillus casei thymidylate synthetase using l-5,10-Methylene tetrahydropteroyl-L-glutamate as substrate at 6.3 x 10^-5 M relative to control; conditions: Lacticaseibacillus casei
[11] = biological target: T1, Thymidylate synthase (Lactobacillus casei); experiment: Inhibition of Lactobacillus casei thymidylate synthetase using l-5,10-Methylene tetrahydropteroyl-L-glutamate as substrate at 6.3 x 10^-5 M by spectrophotometric analysis; conditions: Lacticaseibacillus casei
[12] = biological target: T1, Thymidylate synthase (Lactobacillus casei); experiment: Activity of Lactobacillus casei thymidylate synthetase assessed as release of [3H] from [5-3H]-deoxyuridine 5' phosphate at 4.5 x 10^-5 M; conditions: Lacticaseibacillus casei
[13] = biological target: Dihydrofolate reductase (Lactobacillus casei) (UniProt P00381); experiment: Inhibition of Lactobacillus casei dihydrofolate reductase using 7,8-Dihydropteroyl-L-glutamate as substrate at 1.5 x 10^-5 M by spectrophotometric analysis; conditions: Lacticaseibacillus casei
[14] = biological target: T1, Thymidylate synthase (Lactobacillus casei); experiment: Activity of Lactobacillus casei thymidylate synthetase at 4.5 x 10^-5 M by spectrophotometric analysis; conditions: Lacticaseibacillus casei
[15] = biological target: T1, Thymidylate synthase (Lactobacillus casei); experiment: Inhibition of Lactobacillus casei thymidylate synthetase using dl-5,10-Methylene tetrahydropteroyl-L-glutamate as substrate at 2.4 x 10^-5 M by spectrophotometric analysis; conditions: Lacticaseibacillus casei
[16] = biological target: T1, Thymidylate synthase (Lactobacillus casei); experiment: Inhibition of Lactobacillus casei thymidylate synthetase using dl-5,10-Methylene tetrahydropteroyl-L-glutamate as substrate at 2.4 x 10^-5 M relative to control; conditions: Lacticaseibacillus casei
[17] = biological target: Dihydrofolate reductase (Lactobacillus casei) (UniProt P00381); experiment: Inhibition of Lactobacillus casei dihydrofolate reductase using 7,8-Dihydropteroyl-L-glutamate as substrate at 1.5 x 10^-5 M relative to control; conditions: Lacticaseibacillus casei
[18] = biological target: T1, Thymidylate synthase (Lactobacillus casei); experiment: Inhibition of Lactobacillus casei thymidylate synthetase at 1.7 x 10^-6 M relative to control; conditions: Lacticaseibacillus casei
[19] = biological target: T1, Thymidylate synthase (Lactobacillus casei); experiment: Activity of Lactobacillus casei thymidylate synthetase assessed as release of [3H] from [5-3H]-deoxyuridine 5' phosphate at 3 x 10^-4 M; conditions: Lacticaseibacillus casei
[20] = biological target: T1, Thymidylate synthase (Lactobacillus casei); experiment: Activity of Lactobacillus casei thymidylate synthetase at 3 x 10^-4 M by spectrophotometric analysis; conditions: Lacticaseibacillus casei
[21] = biological target: T1, Thymidylate synthase (Lactobacillus casei); experiment: Inhibition of Lactobacillus casei thymidylate synthetase using dl-5,10-Methylene tetrahydropteroyl-L-glutamate as substrate at 9.2 x 10^-5 M by spectrophotometric analysis; conditions: Lacticaseibacillus casei
[22] = biological target: T1, Thymidylate synthase (Lactobacillus casei); experiment: Inhibition of Lactobacillus casei thymidylate synthetase using dl-5,10-Methylene tetrahydropteroyl-L-glutamate as substrate at 9.2 x 10^-5 M relative to control; conditions: Lacticaseibacillus casei
[23] = biological target: T1, Thymidylate synthase (Lactobacillus casei); experiment: Inhibition of Lactobacillus casei thymidylate synthetase using dl-5,10-Methylene tetrahydropteroyl-L-glutamate as substrate at 1.3 x 10^-5 M relative to control; conditions: Lacticaseibacillus casei
[24] = biological target: T1, Thymidylate synthase (Lactobacillus casei); experiment: Inhibition of Lactobacillus casei thymidylate synthetase using dl-5,10-Methylene tetrahydropteroyl-L-glutamate as substrate at 1.3 x 10^-5 M by spectrophotometric analysis; conditions: Lacticaseibacillus casei
[25] = biological target: T1, Thymidylate synthase (Lactobacillus casei); experiment: Inhibition of Lactobacillus casei thymidylate synthetase using dl-5,10-Methylene tetrahydropteroyl-L-glutamate as substrate at 1 x 10^-4 M by spectrophotometric analysis; conditions: Lacticaseibacillus casei
[26] = biological target: T1, Thymidylate synthase (Lactobacillus casei); experiment: Inhibition of Lactobacillus casei thymidylate synthetase using dl-5,10-Methylene tetrahydropteroyl-L-glutamate as substrate at 1 x 10^-4 M relative to control; conditions: Lacticaseibacillus casei
[27] = substrate: Nc1nc(=O)c2c([nH]1)NCC1CN(c3ccc(C(=O)N[C@@H](CCC(=O)O)C(=O)O)cc3)CN21; experiment: Activity of Lactobacillus casei thymidylate synthetase by spectrophotometric analysis; conditions: Lacticaseibacillus casei

Dihydrofolate reductase (Lactobacillus casei), sequence (P00381 whole entry): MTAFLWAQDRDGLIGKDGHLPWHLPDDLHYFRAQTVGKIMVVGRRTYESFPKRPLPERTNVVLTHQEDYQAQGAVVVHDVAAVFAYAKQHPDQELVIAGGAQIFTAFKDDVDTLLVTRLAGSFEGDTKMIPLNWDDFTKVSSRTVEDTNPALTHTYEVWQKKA

Row | Molecule | Activity (Lacticaseibacillus casei [2]) | growth inhibition (GI) (Lacticaseibacillus casei [3]) | growth inhibition (GI) (Enterococcus faecium [4]) | Activity (Pediococcus [5]) | growth inhibition (GI) (Pediococcus [6]) | Activity (Enterococcus faecium [7]) | also measured
1 | Nc1nc2c(c(=O)[nH]1)N1CN(c3ccc(C(=O)N[C@H](CCC(=O)O)C(=O)O)cc3)CC1CN2 (mixture of isomers) | inactive | inactive | inactive | inactive | inactive | inactive | deltaOD [1]: 0.03 min⁻¹; inhibition [8]: 0%; deltaOD [9]: 0 min⁻¹
2 | Nc1nc(=O)c2c([nH]1)NCC1CN(c3ccc(C(=O)N[C@@H](CCC(=O)O)C(=O)O)cc3)CN21 (stereo in doubt) | inactive | inactive | inactive | inactive | inactive | inactive | inhibition [10]: 14%; deltaOD [11]: 0.02 min⁻¹
3 | Nc1nc2c(c(=O)[nH]1)N1CN(c3ccc(C(=O)N[C@H](CCC(=O)O)C(=O)O)cc3)CC1CN2 (stereo in doubt; form 1) | inactive | inactive | inactive | inactive | inactive | inactive | Activity [12]: < 2000 cpm; deltaOD [13]: 0.032 min⁻¹; deltaOD [14]: 0 min⁻¹; deltaOD [15]: 0.03 min⁻¹; inhibition [16]: 0%; inhibition [17]: 0%
4 | CN(Cc1ccc2nc(N)nc(O)c2c1)c1ccc(C(=O)N[C@@H](CCC(=O)O)C(=O)O)cc1 |  |  |  |  |  |  | inhibition [18]: 83%
5 | Nc1nc(=O)c2c([nH]1)NCC1CN(c3ccc(C(=O)N[C@@H](CCC(=O)O)C(=O)O)cc3)CN21 (mixture of isomers) | inactive | inactive | inactive | inactive | inactive | inactive | Activity [19]: 71000 cpm; deltaOD [20]: 0.03 min⁻¹
6 | Nc1nc2c(c(=O)[nH]1)N=C(CNc1ccc(C(=O)N[C@H](CCC(=O)O)C(=O)O)cc1)CN2 |  |  |  |  |  |  | deltaOD [21]: 0.027 min⁻¹; inhibition [22]: 10%
7 | Nc1nc2c(c(=O)[nH]1)N1CN(c3ccc(C(=O)N[C@H](CCC(=O)O)C(=O)O)cc3)CC1CN2 (stereo in doubt; form 2) | inactive | inactive | inactive | inactive | inactive | inactive | Activity [12]: < 2000 cpm; inhibition [23]: 0%; deltaOD [13]: 0.032 min⁻¹; deltaOD [14]: 0 min⁻¹; inhibition [17]: 0%; deltaOD [24]: 0.03 min⁻¹
8 | Nc1nc(=O)c2c([nH]1)NCC(CNc1ccc(C(=O)N[C@@H](CCC(=O)O)C(=O)O)cc1)=N2 |  |  |  |  |  |  | deltaOD [25]: 0.02 min⁻¹; inhibition [26]: 26%
9 | B1 |  |  |  |  |  |  | Km [27]: 15 µM
